According to ChEMBL document CHEMBL1153987 (J Med Chem, 2009):
Activity calls are given as the source filed them. No cut-off for these calls is given here.

Columns and labels:
[1] = tested on: Jurkat; assay: Inhibition of heat-induced HSP70 expression in human Jurkat cells at 50 ug/mL treated for 1 hr before heat induction by Western blot; type: functional, cell-based
[2] = target: Heat shock protein beta-1 (Homo sapiens) (UniProt P04792); assay: Enhancement of HSP27 Ser78 phosphorylation in human HeLa cells at 50 ug/mL treated for 1 hr; type: cell-based
Outline: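 HeLa cells in DMEM + 10% calf serum, exponentially growing, exposed 1 h to 50 μg/ml compound; total cell extracts probed by Western blot with rabbit antibody to human HSP27 phospho-Ser78, alkaline phosphatase-conjugated goat anti-rabbit secondary, colorimetric detection.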

[3] = tested on: Jurkat; assay: Inhibition of heat-induced increase in nuclear HSF1 protein level in human Jurkat cells at 50 ug/mL treated for 1 hr before heat induction by Western blot; type: functional, cell-based
Outline: (§1)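 Cells were pretreated with compound for 1 h, then heat-shocked at 43 °C for 30 min. Nuclear extracts, the same ones prepared for EMSA, were analysed by Western blot with rabbit anti-HSF1 and goat anti-rabbit HRP, with chemiluminescent detection. Nuclear HSF1 level was read from band intensity. The phosphorylation state was read as reduced gel mobility of the HSF1 band.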

[4] = tested on: HeLa; assay: Inhibition of heat-induced increase in nuclear HSF1 protein level in human HeLa cells at 50 ug/mL treated for 1 hr before heat induction by Western blot; type: functional, cell-based; outline: as §1
[5] = tested on: Jurkat; assay: Inhibition of heat-induced increase in nuclear HSF1 protein phosphorylation in human Jurkat cells assessed as decrease in protein mobility at 50 ug/mL treated for 1 hr before heat induction by EMSA; type: functional, cell-based; outline: as §1
[6] = tested on: HeLa; assay: Inhibition of heat-induced increase in nuclear HSF1 protein phosphorylation in human HeLa cells assessed as decrease in protein mobility at 50 ug/mL treated for 1 hr before heat induction by EMSA; type: functional, cell-based; outline: as §1
[7] = Inhibition of CK2 assessed as level of ATP utilized by luciferase-based bioluminescence assay
[8] = Inhibition of CAMK2 assessed as level of ATP utilized by luciferase-based bioluminescence assay

Sequence of Heat shock protein beta-1 (Homo sapiens) (P04792 whole entry): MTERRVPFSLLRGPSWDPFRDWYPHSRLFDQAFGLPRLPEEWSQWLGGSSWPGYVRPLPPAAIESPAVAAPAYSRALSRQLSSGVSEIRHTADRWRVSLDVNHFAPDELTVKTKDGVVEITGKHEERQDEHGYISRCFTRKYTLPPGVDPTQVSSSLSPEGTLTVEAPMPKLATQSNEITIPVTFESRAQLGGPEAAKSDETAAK

O=c1c(O)c(-c2ccc(O)c(O)c2)oc2cc(O)cc(O)c12 [QUERCETIN]
Activity [1]: Active | Activity [2]: Active | Activity [3]: inactive | Activity [4]: inactive | Activity [5]: Active | Activity [6]: Active | IC50 [7]: 5.6 µM | IC50 [8]: 3.3 µM

O=C(O)COc1cc(O)c2c(=O)c(O)c(-c3ccc(O)c(O)c3)oc2c1
Activity [1]: inactive | Activity [2]: inactive | IC50 [7]: 9.7 µM | IC50 [8]: 9.3 µM

COc1ccc(-c2oc3cc(O)cc(O)c3c(=O)c2O)cc1O [TAMARIXETIN]
Activity [2]: inactive | IC50 [7]: > 100 µM | IC50 [8]: 16.4 µM

COC(=O)COc1cc(O)c2c(=O)c(O)c(-c3ccc(O)c(O)c3)oc2c1
Activity [1]: Active | Activity [2]: Active | IC50 [7]: 0.85 µM | IC50 [8]: 9.1 µM

COc1cc(O)c2c(=O)c(O)c(-c3ccc(O)c(O)c3)oc2c1 [RHAMNETIN]
Activity [1]: Active | Activity [2]: Active | IC50 [7]: 9.7 µM | IC50 [8]: 8.9 µM

O=C(O)COc1c(-c2ccc(O)c(O)c2)oc2cc(O)cc(O)c2c1=O
Activity [1]: inactive | Activity [2]: inactive | IC50 [7]: 2.45 µM | IC50 [8]: > 100 µM

COC(=O)COc1cc(-c2oc3cc(O)cc(O)c3c(=O)c2O)ccc1O
Activity [1]: Active | Activity [2]: inactive | IC50 [7]: 53 µM | IC50 [8]: 6.3 µM

COc1cc(O)cc2oc(-c3ccc(O)c(O)c3)c(O)c(=O)c12
Activity [1]: inactive | Activity [2]: inactive | IC50 [7]: > 100 µM | IC50 [8]: 4 µM

COc1cc(-c2oc3cc(O)cc(O)c3c(=O)c2O)ccc1O [ISORHAMNETIN]
Activity [1]: Active | Activity [2]: inactive | IC50 [7]: 0.5 µM | IC50 [8]: 0.91 µM

COC(=O)COc1cc(O)cc2oc(-c3ccc(O)c(O)c3)c(O)c(=O)c12
Activity [1]: inactive | Activity [2]: inactive | IC50 [7]: > 100 µM | IC50 [8]: 69 µM

COc1c(-c2ccc(O)c(O)c2)oc2cc(O)cc(O)c2c1=O [3-O-METHYLQUERCETIN]
Activity [1]: inactive | Activity [2]: inactive | IC50 [7]: 0.83 µM | IC50 [8]: > 100 µM
